This passage reports IC50 results from ChEMBL document CHEMBL2401632, “New bioactive dihydrofuranocoumarins from the roots of the Tunisian Ferula lutea (Poir.) Maire” (Bioorg Med Chem Lett, 2013).

For one experiment, the system named is PANC-1. As to the kind of experiment: Cytotoxicity against human PANC1 cells after 96 hrs by MTT assay. The class given is functional, cell-based. Conditions: PANC-1, 96 h. (Tetrazolium dyes change colour on reduction, which living cells bring about.)
A further experiment relates to HCT-116. Put plainly: Cytotoxicity against human HCT116 cells after 96 hrs by MTT assay. Conditions: HCT-116, 96 h. The class given is functional, cell-based. The essentials: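 Cells were seeded at 5000 or 10,000 per well and exposed to medium with various sample concentrations for 96 h, with 0.1% DMSO as vehicle control. MTT (5 mg/mL in PBS) was then added for 4 h at 37 °C, 5% CO2. Formazan was dissolved in DMSO and read at OD 570 nm.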

The target of a further experiment is Acetylcholinesterase (Homo sapiens, UniProt P22303). As to the kind of experiment: Inhibition of acetylcholinesterase (unknown origin) using acetylcholine iodide as substrate preincubated for 15 mins prior to substrate addition by spectrophotometric analysis.
Acetylcholinesterase, sequence (P22303 whole entry): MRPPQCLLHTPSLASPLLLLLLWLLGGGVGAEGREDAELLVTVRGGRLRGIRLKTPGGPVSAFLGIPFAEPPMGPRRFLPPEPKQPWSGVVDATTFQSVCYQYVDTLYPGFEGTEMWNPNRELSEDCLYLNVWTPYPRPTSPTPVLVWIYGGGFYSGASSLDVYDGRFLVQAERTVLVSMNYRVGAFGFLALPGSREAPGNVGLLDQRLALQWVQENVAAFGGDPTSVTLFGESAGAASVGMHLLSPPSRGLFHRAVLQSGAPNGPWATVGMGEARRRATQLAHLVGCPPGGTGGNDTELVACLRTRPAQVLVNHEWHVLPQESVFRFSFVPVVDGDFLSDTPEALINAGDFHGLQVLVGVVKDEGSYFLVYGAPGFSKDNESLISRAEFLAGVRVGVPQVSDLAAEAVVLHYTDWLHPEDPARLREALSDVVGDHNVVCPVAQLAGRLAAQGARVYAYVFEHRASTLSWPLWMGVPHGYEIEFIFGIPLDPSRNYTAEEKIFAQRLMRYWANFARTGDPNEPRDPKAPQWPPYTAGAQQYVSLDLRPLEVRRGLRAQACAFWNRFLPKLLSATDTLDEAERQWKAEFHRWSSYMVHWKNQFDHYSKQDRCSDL
In a further experiment the test system is HT-29. As to the kind of experiment: Cytotoxicity against human HT-29 cells after 96 hrs by MTT assay. The class given is functional, cell-based. Conditions: HT-29, 96 h. The procedure, abridged:
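Cells were seeded at 5000 or 10,000 per well and exposed to medium with various sample concentrations for 96 h, with 0.1% DMSO as vehicle control. MTT (5 mg/mL in PBS) was then added for 4 h at 37 °C, 5% CO2. Formazan was dissolved in DMSO and read at OD 570 nm. IC50 is the concentration giving 50% toxicity; duplicate tests, mean ± SD (n = 2).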

Another experiment has as its system AGS. Put plainly: Cytotoxicity against human AGS cells after 96 hrs by MTT assay. The class given is functional, cell-based.
Experiment [1] in a line: Antioxidant activity assessed as superoxide radical scavenging activity measured every 30 seconds for 5 mins by spectrophotometric analysis. The class given is functional.
Experiment [2] is described as follows: Antioxidant activity assessed as ABTS radical scavenging activity after 6 mins by spectrophotometric analysis. It is filed as functional.
Experiment [3] is described as follows: Antioxidant activity assessed as hydroxyl radical scavenging activity after 20 mins by spectrophotometric analysis. The class given is functional.
Experiment [4] deals with Radical scavenging activity. As to the kind of experiment: Antioxidant activity assessed as DPPH free radical scavenging activity after 30 mins by spectrophotometric analysis. The class given is functional. The essentials: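 Daily methanolic DPPH solution was adjusted to A517 = 1.1. Methanolic sample at several concentrations was added to 1 mL, incubated 30 min at 37 °C, then A517 was read. Scavenging % = [(Acontrol − Asample)/Acontrol] × 100. Run in triplicate with BHT as positive control.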
Background: The DPPH test is a chemical assay of radical scavenging.

The next experiment deals with MT4. As to the kind of experiment: Cytotoxicity against human MT4 cells after 96 hrs by MTT assay. The class given is functional, cell-based. Particulars: MT4, 96 h.
Experiment [5] has as its system Radical scavenging activity. Put plainly: Antioxidant activity assessed as DPPH free radical scavenging activity by spectrophotometric analysis. It is filed as functional.
In a further experiment the test system is K562. As to the kind of experiment: Cytotoxicity against human K562 cells after 96 hrs by MTT assay. It is filed as functional, cell-based. Conditions: K562, 96 h.
Experiment [6] in a line: Antioxidant activity assessed as ABTS radical scavenging activity after 10 mins by spectrophotometric analysis. It is filed as functional. The procedure, abridged:
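ABTS radical cation was made from 7 mM ABTS in water plus potassium persulfate (2.45 mM final), left 12 h in the dark at room temperature, then diluted in methanol to A734 0.706 ± 0.009. 1 mL of this was mixed with 1 mL of methanolic sample at several concentrations. […] Run in triplicate with a BHT positive control.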

The nature of experiment [7]: Antioxidant activity assessed as H2O2 scavenging activity by NBT reduction assay. It is filed as functional. The essentials:
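H2O2 at 43 mM was prepared in 0.1 M phosphate buffer, pH 7.4. 100 µL of test solution was added along with NADH (73 µM), NBT (50 µM) and PMS (15 µM), 500 µL each. Percent H2O2 scavenged = [(Acontrol − Asample)/Acontrol] × 100.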

The nature of experiment [8]: Antioxidant activity assessed as superoxide radical scavenging activity after 2 mins by NBT reduction assay. It is filed as functional. The procedure, abridged: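 The 1 mL reaction held 20 mM phosphate buffer pH 7.4, NADH 73 µM, NBT 50 µM, PMS 15 µM and sample at several concentrations. After 2 min at ambient temperature, formazan was read at A562 against a blank. % scavenging was taken vs control. Done three times, with BHT as comparator.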

Experiment [9] can be described thus: Cytotoxicity against human MES-SA/Dx5 cells after 96 hrs by MTT assay. It is filed as functional, cell-based. Particulars: MES-SA/Dx5, 96 h.

Each structure is given as a SMILES string. In brackets after ≈: the same amount, converted by molar mass.

What is called IC50 is the midpoint of a concentration-inhibition curve. Turning to `COc1c2occc2cc2ccc(=O)oc12` [METHOXSALEN], the half-inhibitory concentration (IC50) with PANC-1 is 83.3 µM; with HCT-116 it was over 100 µM; against Acetylcholinesterase, 0.76 µM; in the experiment on HT-29, over 100 µM.

Compound `CC(=O)O[C@H]1C(=O)[C@@]2(C)[C@H]([C@H](OC(=O)c3ccccc3)[C@]3(O)C[C@H](OC(=O)[C@H](O)[C@@H](NC(=O)c4ccccc4)c4ccccc4)C(C)=C1C3(C)C)[C@]1(OC(C)=O)CO[C@@H]1C[C@@H]2O` [PACLITAXEL] returned an IC50 in the experiment with HT-29 of 0.00198 µM.

As to `O=C(O)/C=C/c1ccc(O)c(O)c1` [CAFFEIC ACID], the IC50 with HCT-116 is 29.7 µM; on Acetylcholinesterase it was over 100 µM; in the experiment with AGS, 129 µM; in experiment [1], 0.38 µg/mL (≈ 2.11 µM); in [2], 0.57 µg/mL (≈ 3.16 µM); in experiment [3] it was 0.37 µg/mL (≈ 2.05 µM). Also, the IC50 stood at 27.2 µM in the experiment on HT-29 and 0.39 µg/mL in [4].

As to `O=c1ccc2ccc(O)cc2o1` [UMBELLIFERONE], the IC50 came to 8.05 µM in the experiment on HCT-116, 2340 µM in the experiment with MT4, 4.35 µM in the experiment with HT-29 and 36.1 µg/mL (≈ 223 µM) in [5].

Turning to `O=c1ccc2cc3ccoc3cc2o1` [PSORALEN], the IC50 in the experiment with K562 was found to be 131 µM; in the experiment with HCT-116 it was 45.6 µM; against Acetylcholinesterase it was 6.48 µM; in the experiment on HT-29 it was 41.7 µM.

For the compound `C/C=C(\C)C(=O)OC(C)(C)[C@@H]1Cc2cc3ccc(=O)oc3cc2O1`, the figures for the concentration for half-maximal inhibition (IC50) in the experiment with HCT-116, against Acetylcholinesterase and with HT-29 were 7.6 µM, over 100 µM and 0.93 µM, respectively.

As for `Cc1cc(C(C)(C)C)c(O)c(C(C)(C)C)c1` [BUTYLATED HYDROXYTOLUENE], the half-inhibitory concentration (IC50) in experiment [6] was 6.85 µM; in [7], 6.38 µM; in experiment [8], 7.26 µM; in [4] (read-out: IC50), 9.02 µM.

Turning to `CC(C)=CC(=O)OC(C)(C)[C@@H]1Cc2cc3ccc(=O)oc3cc2O1` [(-)-PRANTSCHIMGIN], the IC50 was 3.1 µM in [9], 15 µM with HCT-116, over 100 µM against Acetylcholinesterase and 5.2 µM with HT-29.
